According to the EternaBench riboswitch data:

Test system: MS2 coat protein
Test: apparent Kd, MS2 coat protein; higher = weaker binding; RNA-MaP array; FMN 200 µM where present
Outline: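 Green signal was scaled to red-channel RNA signal and control-cluster median Fmax, and the apparent Kd was taken as the median of filtered per-cluster binding-curve fits. The binding series used SNAP-549-labelled MS2 coat protein from 0.7 or 1.5 nM, doubling to 3 µM, on designs transcribed by stalled E. coli RNA polymerase on Illumina sequencing-chip clusters. Each series ran without and then with constant ligand in 100 mM Tris-HCl pH 7.5, 80 mM KCl, 4 mM MgCl2, BSA, DTT, yeast tRNA and Tween-20.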

[1] = designed as: OFF switch for flavin mononucleotide, no ligand
[2] = ligand present: flavin mononucleotide, designed as: OFF switch for flavin mononucleotide
[3] = designed as: ON switch for flavin mononucleotide, no ligand
[4] = ligand present: flavin mononucleotide, designed as: ON switch for flavin mononucleotide

UUGUUGUAUGUAGGAUAUGCAUAUUGUUAUUAUGCAGAAGGACAUGAGGAUCACCCAUGUAUAUUAUUAUUAUAUAUUAUAUAU
apparent Kd [1]: 27.7 nM | apparent Kd [2]: 43.9 nM

UUUAACGUAGCAGGAUAUUGACGACUUGGGACAUGAGGAUCACCCAUGUUGCAAGAAGGGCUUAGUCAAGACACGAGCGGUGUU
apparent Kd [1]: 6.54 nM | apparent Kd [2]: 8.15 nM

UUUACAUUACGAGGAUAUCAAUUAUUUCAUGUAUGAGAAGGCGUUAUUUUUACUACCUUACAUGAGGAUCACCCAUGUUUCAUU
apparent Kd [3]: 62.8 nM | apparent Kd [4]: 27.8 nM

UUUAUAAAGAUAGGAUAUAGUAUAAUAAUUUAAUUAGAAGGAUCACACAUGAGGAUCACCCAUGUAUGAGGAUCACCCAUGUAU
apparent Kd [1]: 20.4 nM | apparent Kd [2]: 21.1 nM

UUUAUAAAGGUAGGAUAUUGUAUUAUAAUUAAAUAAGAAGGAUCACACAUGAGGAUCACCCAUGUAUGAGGAUCACCCAUGUAU
apparent Kd [1]: 15.7 nM | apparent Kd [2]: 14.4 nM

UUUAUAAGAAAAUAAACGAAGUGGCCAGAAGGUGAAUGCCACAUGAGGAUCACCCAUGUUUCGAUCAAGGAUAUGGUUUCUCAC
apparent Kd [3]: 400 nM | apparent Kd [4]: 107 nM

UUUAUGAAGCUUCGUCAAUACAGUUAGGAUAUGAGAGACAUGAGGAUCACCCAUGUGCAUGUUGAUUAGAAGGAACAACUAUCU
apparent Kd [1]: 17.6 nM | apparent Kd [2]: 15.1 nM

UUUCGGCUCGAGAAGGUCUAUCGACAUGAGGAUCACCCAUGUUGCCAUGGAAGGAUAUCGAAGGCAGCACGGGAAAUAGUCCGG
apparent Kd [3]: 185 nM | apparent Kd [4]: 53.3 nM

UUUGCAACAUGAGGAUCACCCAUGUAGGAUAUCGCUAUUGUAAUCAUGAAACAUGAUUACAAUAGCGAGAAGGACAUAUGCGGG
apparent Kd [1]: 44.4 nM | apparent Kd [2]: 35 nM

UUUGCAUUCCGAGGAUAUUCAUAUAAUAAAUAAACAUGAGGAUCACCCAUGUGGCGAAAGCCUAGGGAGAAGGCGGUUUGCUUU
apparent Kd [3]: 139 nM | apparent Kd [4]: 25.7 nM

UUUGCAUUCCGAGGAUAUUCAUUUAAUGACUUCACAUGAGGAUCACCCAUGUGGCGCUUGCGCCGGGAGAAGGCGGUUUGCUUU
apparent Kd [3]: 25.6 nM | apparent Kd [4]: 24.1 nM

UUUGGGUGGCUGGAGGAUAUUCGAGUGGUUACAUGAGGAUCACCCAUGUGUCGCGCGGUACACGAGGAGAAGGCUGGCGGCCGUU
apparent Kd [3]: 50.8 nM | apparent Kd [4]: 22.4 nM

UUUGUAAUGUCAGGAUAUAUAAUAAGUCAUACAGUAGAAGGGAUAAUAAUACUCAUGUACAUGAGGAUCACCCAUGUUAAAUAU
apparent Kd [3]: 98.8 nM | apparent Kd [4]: 52.4 nM

UUUGUCAUCGAGAAGGCCUCAACAUGAGGAUCACCCAUGUUGUAAUAUGGGAGGAUAUCGAUGAUACAGCUACGUUUCGUAAAA
apparent Kd [3]: 20 nM | apparent Kd [4]: 5.58 nM

UUUGUUGUUGUGAGGAUAUCGUAGUUAUUUUGUAACGAGAAGGCACAUGAGGAUCACCCAUGUUUUUUGAUGGU
apparent Kd [1]: 22.7 nM | apparent Kd [2]: 90 nM

UUUUAACAUGAGGAUCACCCAUGUCGUUCAAAUCAAGGAUAUCAGGCGUGUGCACACGCCUGAGAAGGUGAAUCUC
apparent Kd [3]: 135 nM | apparent Kd [4]: 320 nM

UUUUAACAUGAGGAUCACCCAUGUGAGGAUAUCGAAAUUUAUAUUAAUAUUAAUAUUACGAGAAGGCACAUUUU
apparent Kd [1]: 77.8 nM | apparent Kd [2]: 101 nM

UUUUAACAUGAGGAUCACCCAUGUGAGGAUAUCGAAAUUUAUAUUAAUAUUAUUUAAUCGAGAAGGCACAUUUU
apparent Kd [1]: 110 nM | apparent Kd [2]: 118 nM

UUUUAACAUGAGGAUCACCCAUGUGAGGAUAUCGAAAUUUAUAUUAAUAUUUAUAUUACGAGAAGGCACAUUUU
apparent Kd [1]: 81.6 nM | apparent Kd [2]: 82.4 nM

UUUUAACAUGAGGAUCACCCAUGUGAGGAUAUCGAAAUUUAUAUUAAUAUUUUUAAUUCGAGAAGGCACAUUUU
apparent Kd [1]: 116 nM | apparent Kd [2]: 118 nM

UUUUAACAUGAGGAUCACCCAUGUGAGGAUAUCGAAAUUUAUAUUUAUAUUAAUAUUACGAGAAGGCACAUUUU
apparent Kd [1]: 85.5 nM | apparent Kd [2]: 118 nM

UUUUAACAUGAGGAUCACCCAUGUGAGGAUAUCGAAAUUUAUAUUUAUAUUAAUUAAUCGAGAAGGCACAUUUU
apparent Kd [1]: 151 nM | apparent Kd [2]: 156 nM

UUUUAACAUGAGGAUCACCCAUGUGAGGAUAUCGUUUUUUAUAUUAAUAUUAAUAAAACGAGAAGGCACAUUUU
apparent Kd [1]: 137 nM | apparent Kd [2]: 150 nM
